Measurements: ChEMBL document CHEMBL1153527, “Discovery of a novel series of quinolone and naphthyridine derivatives as potential topoisomerase I inhibitors by scaffold modification” (J Med Chem, 2009)

Columns and labels:
[1] = test system: A2780; assay: Cytotoxicity against human A2780 cells after 48 hrs by MTT assay; assay type: functional, cell-based; conditions: A2780, 48 h
[2] = test system: Bel-7402; assay: Cytotoxicity against human Bel7402 cells after 48 hrs by MTT assay; assay type: functional, cell-based; conditions: Bel-7402, 48 h
[3] = test system: KB; assay: Cytotoxicity against human KB cells after 48 hrs by MTT assay; assay type: functional, cell-based
[4] = Cytotoxicity against estrogen receptor-negative human […] cells expressing p53 mutant after 48 hrs by SRB assay; assay type: functional, cell-based
Procedure, shortened: (§1)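 Cell lines came from CCRC, Taiwan. Cells were seeded at about 5 × 10^3 per well and left overnight. They were then given serum-free medium containing 0-10 μM compound (0.08-10 μM serial dilutions) for 48 h at 37 °C. Cells were fixed with TCA (10% final), stained with SRB (0.4% final), and the dye was dissolved in 10 mM Tris with A515 read. IC50 was taken from a fitted log concentration-response curve.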

[5] = test system: HepG2; assay: Cytotoxicity against human HepG2 cells expressing wild type p53 after 48 hrs by SRB assay; assay type: functional, cell-based; conditions: HepG2, 48 h; procedure, shortened: as §1
[6] = test system: MCF7; assay: Cytotoxicity against estrogen receptor-positive human MCF7 cells expressing wild type p53 after 48 hrs by SRB assay; assay type: functional, cell-based; conditions: MCF7, 48 h; procedure, shortened: as §1
[7] = test system: AGS; assay: Cytotoxicity against human AGS cells expressing wild type p53 after 48 hrs by SRB assay; assay type: functional, cell-based; procedure, shortened: as §1
[8] = Cytotoxicity against p53-deficient human Hep3B cells after 48 hrs by SRB assay; assay type: functional, cell-based, Hep 3B2; procedure, shortened: as §1
[9] = test system: PC-3; assay: Cytotoxicity against p53-deficient human PC3 cells after 48 hrs by SRB assay; assay type: functional, cell-based; conditions: PC-3, 48 h; procedure, shortened: as §1
[10] = test system: A549; assay: Cytotoxicity against human A549 cells expressing wild type p53 after 48 hrs by SRB assay; assay type: functional, cell-based; conditions: A549, 48 h; procedure, shortened: as §1
[11] = test system: THP-1; assay: Cytotoxicity against human THP1 cells expressing p53 mutant after 48 hrs by SRB assay; assay type: functional, cell-based; conditions: THP-1, 48 h
[12] = test system: HeLa; assay: Cytotoxicity against p53-deficient human HeLa cells after 48 hrs by SRB assay; assay type: functional, cell-based; procedure, shortened: as §1
[13] = test system: K562; assay: Cytotoxicity against p53-deficient human K562 cells after 48 hrs by SRB assay; assay type: functional, cell-based; conditions: K562, 48 h
[14] = test system: HT-29; assay: Cytotoxicity against human HT-29 cells expressing p53 mutant after 48 hrs by SRB assay; assay type: functional, cell-based; conditions: HT-29, 48 h; procedure, shortened: as §1
[15] = test system: U-937; assay: Cytotoxicity against human U937 cells expressing p53 mutant after 48 hrs by SRB assay; assay type: functional, cell-based; conditions: U-937, 48 h

## CCn1cc(-c2nc3ccc([N+](=O)[O-])cc3[nH]2)c(=O)c2cc(F)c(N3CCNCC3)nc21
[1]
  IC50: 12.4 µM
[2]
  IC50: 10.8 µM
[3]
  IC50: 22.4 µM

## CCn1cc(-c2nc3ccc([N+](=O)[O-])cc3[nH]2)c(=O)c2cc(F)c(N3CCNCC3)cc21
[1]
  IC50: 1.6 µM
[2]
  IC50: 2.1 µM
[3]
  IC50: 1.1 µM

## CCn1cc(-c2nc3ccccc3s2)c(=O)c2cc(F)c(N3CCNCC3)cc21
[1]
  IC50: 11.3 µM
[2]
  IC50: 24.3 µM
[3]
  IC50: 28.7 µM

## CCn1cc(-c2nc3ccc([N+](=O)[O-])cc3s2)c(=O)c2cc(F)c(N3CCN(C)CC3)cc21
[4]
  GI50: > 10 µM
  IC50: > 10 µM
[1]
  IC50: 4.3 µM
[5]
  GI50: > 10 µM
  IC50: > 10 µM
[6]
  GI50: > 10 µM
  IC50: > 10 µM
[2]
  IC50: 7.7 µM
[7]
  GI50: 2.6 µM
  IC50: 4.5 µM
[3]
  IC50: 5.8 µM
[8]
  GI50: > 10 µM
  IC50: > 10 µM
[9]
  GI50: 5.5 µM
  IC50: 7.5 µM
[10]
  GI50: 4.7 µM
  IC50: 10 µM
[11]
  IC50: > 10 µM
[12]
  GI50: > 10 µM
  IC50: > 10 µM
[13]
  IC50: > 10 µM
[14]
  GI50: > 10 µM
  IC50: > 10 µM
[15]
  IC50: > 10 µM

## CCn1cc(-c2nc3ccccc3s2)c(=O)c2cc(F)c(N3CCNCC3)nc21
[1]
  IC50: 2.7 µM
[2]
  IC50: 2.4 µM
[3]
  IC50: 2.4 µM

## CCn1cc(-c2nc3ccccc3[nH]2)c(=O)c2cc(F)c(N3CCNCC3)cc21
[4]
  GI50: > 10 µM
  IC50: > 10 µM
[1]
  IC50: 0.8 µM
[5]
  GI50: > 10 µM
  IC50: > 10 µM
[6]
  GI50: > 10 µM
  IC50: > 10 µM
[2]
  IC50: 27.4 µM
[7]
  GI50: 9.5 µM
  IC50: > 10 µM
[3]
  IC50: 10.5 µM
[8]
  GI50: > 10 µM
  IC50: > 10 µM
[9]
  GI50: > 10 µM
  IC50: > 10 µM
[10]
  GI50: 0.6 µM
  IC50: 4.7 µM
[11]
  IC50: > 10 µM
[12]
  GI50: > 10 µM
  IC50: > 10 µM
[13]
  IC50: > 10 µM
[14]
  GI50: > 10 µM
  IC50: > 10 µM
[15]
  IC50: > 10 µM

## CCn1cc(-c2nc3ccc(N)cc3[nH]2)c(=O)c2cc(F)c(N3CCNCC3)cc21
[4]
  GI50: > 10 µM
  IC50: > 10 µM
[1]
  IC50: 51.5 µM
[5]
  GI50: > 10 µM
  IC50: > 10 µM
[6]
  GI50: > 10 µM
  IC50: > 10 µM
[2]
  IC50: 92.1 µM
[7]
  GI50: 7.8 µM
  IC50: 10 µM
[3]
  IC50: 35.4 µM
[8]
  GI50: > 10 µM
  IC50: > 10 µM
[9]
  GI50: > 10 µM
  IC50: > 10 µM
[10]
  GI50: > 10 µM
  IC50: > 10 µM
[11]
  IC50: 10 µM
[12]
  GI50: > 10 µM
  IC50: > 10 µM
[13]
  IC50: > 10 µM
[14]
  GI50: > 10 µM
  IC50: > 10 µM
[15]
  IC50: > 10 µM

## CCn1cc(-c2nc3ccc([N+](=O)[O-])cc3s2)c(=O)c2cc(F)c(N3CCNC(C)C3)c(F)c21 (stereo unspecified)
[4]
  GI50: 2.3 µM
  IC50: 7.4 µM
[1]
  IC50: 3.3 µM
[5]
  GI50: 0.9 µM
  IC50: 3.6 µM
[6]
  GI50: > 10 µM
  IC50: > 10 µM
[2]
  IC50: 4.1 µM
[7]
  GI50: 3.3 µM
  IC50: 5.4 µM
[3]
  IC50: 4.7 µM
[8]
  GI50: 0.6 µM
  IC50: 1.4 µM
[9]
  GI50: 2.7 µM
  IC50: 10 µM
[10]
  GI50: 1.5 µM
  IC50: 7 µM
[11]
  IC50: > 10 µM
[12]
  GI50: 1.7 µM
  IC50: 9.9 µM
[13]
  IC50: > 10 µM
[14]
  GI50: 1 µM
  IC50: 5 µM
[15]
  IC50: > 10 µM

## CCn1cc(-c2nc3ccc([N+](=O)[O-])cc3o2)c(=O)c2cc(F)c(Cl)cc21
[2]
  IC50: 1.8 µM
[3]
  IC50: 0.5 µM

## CCn1cc(-c2nc3ccc(Cl)cc3[nH]2)c(=O)c2cc(F)c(N3CCNCC3)nc21
[1]
  IC50: 6.3 µM
[2]
  IC50: 21.5 µM
[3]
  IC50: 10.3 µM

## CCn1cc(-c2nc3ccccc3[nH]2)c(=O)c2cc(F)c(N3CCN(C)CC3)cc21
[3]
  IC50: 36.7 µM

## CCn1cc(-c2nc3ccccc3[nH]2)c(=O)c2cc(F)c(N3CCNC(C)C3)c(F)c21 (stereo unspecified)
[1]
  IC50: 11.6 µM
[2]
  IC50: 30.2 µM
[3]
  IC50: 19.1 µM

## CCn1cc(-c2nc3ccc([N+](=O)[O-])cc3s2)c(=O)c2cc(F)c(N3CCNCC3)nc21
[1]
  IC50: 200 µM
[2]
  IC50: 24.6 µM
[3]
  IC50: 179 µM

## CCn1cc(-c2nc3ccc([N+](=O)[O-])cc3o2)c(=O)c2cc(F)c(N3CCNCC3)nc21
[4]
  GI50: > 10 µM
  IC50: > 10 µM
[5]
  GI50: > 10 µM
  IC50: > 10 µM
[6]
  GI50: > 10 µM
  IC50: > 10 µM
[2]
  IC50: 3 µM
[7]
  GI50: 2.3 µM
  IC50: 4.4 µM
[3]
  IC50: 1.8 µM
[8]
  GI50: > 10 µM
  IC50: > 10 µM
[9]
  GI50: 5.8 µM
  IC50: 9.8 µM
[10]
  GI50: 2.1 µM
  IC50: 7.3 µM
[11]
  IC50: > 10 µM
[12]
  GI50: > 10 µM
  IC50: > 10 µM
[13]
  IC50: > 10 µM
[14]
  GI50: > 10 µM
  IC50: > 10 µM
[15]
  IC50: > 10 µM

## CCn1cc(-c2nc3ccccc3s2)c(=O)c2cc(F)c(N3CCN(C)CC3)cc21
[1]
  IC50: 114 µM
[2]
  IC50: 24 µM
[3]
  IC50: 19 µM

## CCn1cc(-c2nc3ccc([N+](=O)[O-])cc3s2)c(=O)c2cc(F)c(N3CCNCC3)cc21
[1]
  IC50: 0.7 µM
[2]
  IC50: 1.8 µM
[3]
  IC50: 0.7 µM

## CCn1cc(-c2nc3ccccc3o2)c(=O)c2cc(F)c(Cl)cc21
[1]
  IC50: 78.4 µM
[2]
  IC50: 28.9 µM
[3]
  IC50: 10.2 µM

## CCn1cc(-c2nc3ccccc3o2)c(=O)c2cc(F)c(N3CCNC(C)C3)c(F)c21 (stereo unspecified)
[1]
  IC50: 83.5 µM
[2]
  IC50: 5.7 µM
[3]
  IC50: 18.9 µM

## CCn1cc(-c2nc3ccccc3s2)c(=O)c2cc(F)c(N3CCNC(C)C3)c(F)c21 (stereo unspecified)
[1]
  IC50: 9.8 µM
[2]
  IC50: 15 µM
[3]
  IC50: 24.3 µM

## C[C@H]1COc2c(N3CCN(C)CC3)c(F)cc3c(=O)c(-c4nc5ccccc5s4)cn1c23
[1]
  IC50: 26.6 µM
[2]
  IC50: 92.2 µM
[3]
  IC50: 60.2 µM

## CCn1cc(-c2nc3ccccc3o2)c(=O)c2cc(F)c(N3CCN(C)CC3)cc21
[1]
  IC50: 0.7 µM
[2]
  IC50: 2 µM
[3]
  IC50: 87.4 µM

## CC[C@@]1(O)C(=O)OCc2c1cc1n(c2=O)Cc2cc3cc(O)ccc3nc2-1 [HYDROXYCAMPTOTHECIN]
[1]
  IC50: 0.7 µM
[2]
  IC50: 0.2 µM
[3]
  IC50: 0.6 µM

## CCn1cc(-c2nc3ccc([N+](=O)[O-])cc3[nH]2)c(=O)c2cc(F)c(N3CCN(C)CC3)cc21
[1]
  IC50: 4.7 µM
[2]
  IC50: 4.4 µM
[3]
  IC50: 2.5 µM

## CCn1cc(-c2nc3ccccc3o2)c(=O)c2cc(F)c(N3CCNCC3)nc21
[1]
  IC50: 15.3 µM
[2]
  IC50: 16.8 µM
[3]
  IC50: 11.7 µM

## CCn1cc(-c2nc3ccc([N+](=O)[O-])cc3o2)c(=O)c2cc(F)c(N3CCN(C)CC3)cc21
[1]
  IC50: 39.6 µM
[2]
  IC50: 50.2 µM
[3]
  IC50: 40.3 µM
